Results reported in ChEMBL document CHEMBL1156003, “A strategy of employing aminoheterocycles as amide mimics to identify novel, potent and bioavailable soluble epoxide hydrolase inhibitors” (Bioorg Med Chem Lett, 2009).

Key:
[1] = molecular target: T1, Bifunctional epoxide hydrolase 2 (Homo sapiens, UniProt P34913); assay: Inhibition of human sEH
T1 sequence (P34913 whole entry): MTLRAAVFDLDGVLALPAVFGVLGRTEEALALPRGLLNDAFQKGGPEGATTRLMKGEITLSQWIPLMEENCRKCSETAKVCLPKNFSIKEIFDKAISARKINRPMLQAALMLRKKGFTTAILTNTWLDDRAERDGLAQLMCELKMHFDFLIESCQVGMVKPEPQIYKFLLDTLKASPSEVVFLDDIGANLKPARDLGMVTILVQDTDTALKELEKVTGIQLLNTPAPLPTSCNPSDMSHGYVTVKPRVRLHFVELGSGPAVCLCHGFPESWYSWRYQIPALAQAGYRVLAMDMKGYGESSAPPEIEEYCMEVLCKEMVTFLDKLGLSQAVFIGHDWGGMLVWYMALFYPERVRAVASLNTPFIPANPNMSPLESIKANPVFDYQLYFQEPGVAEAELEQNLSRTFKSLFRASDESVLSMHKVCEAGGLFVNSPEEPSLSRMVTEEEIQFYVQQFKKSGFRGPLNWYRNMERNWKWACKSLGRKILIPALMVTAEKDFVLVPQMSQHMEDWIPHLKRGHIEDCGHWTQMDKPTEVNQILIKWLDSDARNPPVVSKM
Outline: (§1)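 Human and rat sEH enzyme inhibition; values from one or two experiments, each in triplicate, within 20% deviation on repeat.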

[2] = molecular target: T2, Bifunctional epoxide hydrolase 2 (Rattus norvegicus, UniProt P80299); assay: Inhibition of rat sEH; outline: as §1
T2 sequence (P80299 whole entry): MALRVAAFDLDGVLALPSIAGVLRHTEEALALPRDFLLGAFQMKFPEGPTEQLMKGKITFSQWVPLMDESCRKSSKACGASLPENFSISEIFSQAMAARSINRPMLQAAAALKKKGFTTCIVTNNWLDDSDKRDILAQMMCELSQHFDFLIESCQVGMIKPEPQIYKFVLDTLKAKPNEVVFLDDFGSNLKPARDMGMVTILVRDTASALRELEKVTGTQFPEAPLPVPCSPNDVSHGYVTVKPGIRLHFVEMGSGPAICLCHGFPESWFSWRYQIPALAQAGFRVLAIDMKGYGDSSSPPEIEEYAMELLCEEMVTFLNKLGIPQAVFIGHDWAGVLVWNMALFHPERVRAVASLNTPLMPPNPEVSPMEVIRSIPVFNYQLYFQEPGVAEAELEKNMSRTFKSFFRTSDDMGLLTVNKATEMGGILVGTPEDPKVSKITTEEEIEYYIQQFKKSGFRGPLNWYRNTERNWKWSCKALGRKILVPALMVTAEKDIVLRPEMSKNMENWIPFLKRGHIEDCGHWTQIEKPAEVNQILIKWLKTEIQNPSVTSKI

Plasma [3] = assay: Fraction unbound in human plasma at 0.2 to 25 uM; format: ADME, cell-free; details: in the assay text read “0.5 to 25 uM” for “0.2 to 25 uM”
Outline: (§2)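 Free fraction measured with radiolabeled compound in human and rat plasma, compound at 0.5–25 μM.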

Plasma [4] = assay: Fraction unbound in rat plasma at 0.2 to 25 uM; format: ADME, cell-free; details: in the assay text read “0.5 to 25 uM” for “0.2 to 25 uM”; outline: as §2
[5] = Volume of distribution at steady state in rat at 1 mg/kg, iv and 2 mg/kg, po; format: ADME, organism-based; details: in vivo, read-out: Vdss
Outline: (§3)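 Rat PK: dosed at 1 mg/mL in ethanol/PEG/water (20:40:40); IV 1 mg/kg (n = 2), PO 2 mg/kg (n = 3). Blood levels measured by LC/MS/MS after acetonitrile protein precipitation.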

[6] = Half life at steady state in rat at 1 mg/kg, iv and 2 mg/kg, po; format: ADME, organism-based; details: in vivo; outline: as §3
[7] = molecular target: T1, Bifunctional epoxide hydrolase 2; assay: Inhibition of human sEH assessed as DHET production in presence of 10% human serum
[8] = Oral bioavailability in rat at 2 mg/kg; format: ADME, organism-based; details: in vivo; outline: as §3
[9] = Clearance in rat at 1 mg/kg, iv and 2 mg/kg, po; format: ADME, organism-based; details: in vivo; outline: as §3

Structure (SMILES)	IC50 [1] [nM]	IC50 [2] [nM]	other results
c1ccc(Cc2nnc(Nc3ccccc3)o2)cc1	> 10000		
c1ccc(CNc2ccc(-c3ccccc3)cn2)cc1	> 10000		
FC(F)(F)c1ccc(Nc2noc3cc(-c4cccnc4)ccc23)cc1	23	20	
c1ccc(-c2cccc(Nc3noc4ccccc34)c2)cc1	960		
FC(F)(F)c1ccc(Nc2noc3ccc(C(F)(F)F)cc23)cc1	40	1500	
c1ccc(CNc2cnc(-c3ccccc3)cn2)cc1	> 10000		
c1ccc(CNc2nnc(-c3ccccc3)o2)cc1	> 10000		
FC(F)(F)c1cccc(CNc2cc(-c3ccccc3)ncn2)c1	> 10000		
FC(F)(F)c1ccc(Nc2noc3c(C(F)(F)F)cccc23)cc1	4	127	Fu (Plasma [3]): 0.7%; Fu (Plasma [4]): 0.9%; Vd [5]: 7 L/kg; half-life [6]: 5.9 h; IC50 [7]: 1200 nM; bioavailability [8]: 98%; clearance [9]: 30 mL/min/kg
Cc1cccnc1-c1ccc2c(Nc3ccc(C(F)(F)F)cc3)noc2c1	70	290	
FC(F)(F)c1ccc(Nc2noc3c(-c4ccccc4C(F)(F)F)cccc23)cc1	4	79	
FC(F)(F)c1ccc(Nc2noc3ncccc23)cc1	27		
FC(F)(F)c1ccc(Nc2noc3cnccc23)cc1	31		
FC(F)(F)Oc1ccccc1Nc1noc2ccccc12	5200		
FC(F)(F)c1ccc(Nc2noc3cccnc23)cc1	1100		
c1ccc(-c2ccc(Nc3noc4ccccc34)cc2)cc1	170	740	
c1ccc(CNc2cc(-c3ccccc3)ccn2)cc1	> 10000		
FC(F)(F)c1ccc(Nc2n[nH]c3ccccc23)cc1	> 10000		
FC(F)(F)c1ccc(Nc2noc3cc(-c4ccccc4C(F)(F)F)ccc23)cc1	8	70	
FC(F)(F)c1ccc(Nc2noc3cc(-c4ccc5[nH]ccc5c4)ccc23)cc1	70	77	
c1ccc(CNc2cnc3ccccc3n2)cc1	> 10000		

More lines, main results first:

IC50 [1] [nM]	IC50 [2] [nM]	Structure (SMILES)	other results
> 10000		c1ccc(CNc2nc3ccccc3s2)cc1	
58	19	FC(F)(F)c1ccc(Nc2noc3cc(-c4ccncc4)ccc23)cc1	
840	4600	c1ccc2c(Nc3noc4ccccc34)cccc2c1	
2500		FC(F)(F)c1ccc(Nc2nsc3ccccc23)cc1	
19	30	FC(F)(F)c1ccc(Nc2noc3cc(-c4cccc5cnccc45)ccc23)cc1	
> 10000		FC(F)(F)c1ccc(Nc2cc(-c3ccccc3)on2)cc1	
1200		FC(F)(F)c1ccc(CNc2noc3ccccc23)cc1	
8	41	FC(F)(F)c1ccc(Nc2noc3c(-c4ccc5[nH]ccc5c4)cccc23)cc1	
> 10000		c1ccc(CNc2nc3ccccc3o2)cc1	
91	55	Fc1ccccc1-c1ccc2c(Nc3ccc(C(F)(F)F)cc3)noc2c1	
4700		FC(F)(F)c1ccc(CNc2cc(-c3ccccc3)on2)cc1	
25	76	FC(F)(F)c1ccc(Nc2noc3ccccc23)cc1	
470	570	FC(F)(F)c1ccc(Nc2noc3cc(-c4cccc(C(F)(F)F)c4)ccc23)cc1	
> 10000		c1ccc(CNc2nnc(Cc3ccccc3)o2)cc1	
10	130	FC(F)(F)c1ccc(Nc2noc3c(-c4cccc(C(F)(F)F)c4)cccc23)cc1	
1200		c1ccc2cc(Nc3noc4ccccc34)ccc2c1	
> 10000	> 10000	FC(F)(F)c1ccc(Nc2noc3c(C(F)(F)F)cccc23)nc1	
18		FC(F)(F)c1ccc(Nc2noc3cc(C(F)(F)F)ccc23)cc1	
60	170	FC(F)(F)Oc1ccc(Nc2noc3ccccc23)cc1	
19	300	FC(F)(F)c1ccc(Nc2noc3c(C(F)(F)F)nccc23)cc1	
960		FC(F)(F)c1ccccc1Nc1noc2ccccc12	
2000		FC(F)(F)c1nnc(Nc2ccccc2)o1	
74	3400	FC(F)(F)c1ccc(Nc2noc3c(C(F)(F)F)cccc23)cn1	
340		FC(F)(F)c1ccc(Nc2noc3ccncc23)cc1	
160	160	FC(F)(F)Oc1cccc(Nc2noc3ccccc23)c1	
